Here are results for 3 molecules from paper PMC11634041 (Nature, 2024).

Data set [1] has as its target spHCN (R332C background, Alexa-488 labelled, called WT) (Strongylocentrotus purpuratus, UniProt O76977, R332C/M375L). Kind of data set: two-electrode voltage clamp, oocytes. It is filed as cell-based. The note with it: 100 μM ZD7288; pore blocker control; Alexa-488-labelled channel.
The target of a further data set is T1, human HCN1 (full length) (Homo sapiens, UniProt O60741).
T1 sequence (O60741 1-890): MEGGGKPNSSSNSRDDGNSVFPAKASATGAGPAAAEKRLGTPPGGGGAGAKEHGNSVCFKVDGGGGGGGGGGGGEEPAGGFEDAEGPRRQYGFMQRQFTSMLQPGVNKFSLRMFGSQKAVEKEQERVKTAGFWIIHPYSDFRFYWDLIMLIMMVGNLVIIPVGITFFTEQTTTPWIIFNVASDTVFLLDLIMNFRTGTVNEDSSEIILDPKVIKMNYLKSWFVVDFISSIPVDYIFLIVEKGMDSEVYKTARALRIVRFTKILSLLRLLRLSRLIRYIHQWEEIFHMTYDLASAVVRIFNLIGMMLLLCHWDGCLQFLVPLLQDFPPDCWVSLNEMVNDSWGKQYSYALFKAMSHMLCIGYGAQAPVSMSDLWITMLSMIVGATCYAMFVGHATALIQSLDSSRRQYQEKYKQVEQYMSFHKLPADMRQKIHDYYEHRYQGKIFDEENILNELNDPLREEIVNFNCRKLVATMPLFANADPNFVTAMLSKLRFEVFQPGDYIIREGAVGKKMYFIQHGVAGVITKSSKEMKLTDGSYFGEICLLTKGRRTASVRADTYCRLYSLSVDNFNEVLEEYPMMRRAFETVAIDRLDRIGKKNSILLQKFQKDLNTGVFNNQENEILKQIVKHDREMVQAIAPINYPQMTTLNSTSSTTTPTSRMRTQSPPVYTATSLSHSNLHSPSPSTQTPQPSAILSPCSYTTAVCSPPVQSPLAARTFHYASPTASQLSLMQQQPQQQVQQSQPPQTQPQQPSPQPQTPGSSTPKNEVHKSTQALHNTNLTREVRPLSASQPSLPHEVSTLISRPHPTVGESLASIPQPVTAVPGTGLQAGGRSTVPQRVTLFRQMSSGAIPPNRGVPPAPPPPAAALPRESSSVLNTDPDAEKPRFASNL
Put plainly: two-electrode voltage clamp, oocytes. It is filed as cell-based. The note with it: 30 μM propofol, 20 min incubation; pH 7.4; allosteric inhibitor. Put shortly: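 Full-length human HCN1 RNA (wild type or mutant), made by in vitro transcription, injected into defolliculated Xenopus laevis oocytes. Oocytes stored at 16°C in 1:2 diluted L-15 medium with 2.5% penicillin-streptomycin and 5 mM HEPES pH 7.5. Two-electrode clamp used 3 M KCl-filled electrodes (0.1–0.5 MΩ current, 1–5 MΩ voltage).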

The data set “cryo-EM structure” deals with the molecule itself. Kind of data set: cryo-EM structure.

Regarding `CCN(c1ccccc1)c1cc(NC)[n+](C)c(C)n1` [ZD7288], in data set [1], the “two-electrode voltage clamp, oocytes” value is given as “currents from spHCN M375L channels are blocked by the HCN-channel blocker ZD7288”. As to `CC(C)c1cccc(C(C)C)c1O` [propofol, 2,6-di-iso-propylphenol], on human HCN1 (full length), the “ΔV1/2 (mV) / I / Iapo (%)” value was −30.9 ± 6.4 mV.

B1: human HCN1EM M305L in lipid nanodiscs (natural protein, UniProt O60741 1-890, looked up)
chain: MEGGGKPNSSSNSRDDGNSVFPAKASATGAGPAAAEKRLGTPPGGGGAGAKEHGNSVCFKVDGGGGGGGGGGGGEEPAGGFEDAEGPRRQYGFMQRQFTSMLQPGVNKFSLRMFGSQKAVEKEQERVKTAGFWIIHPYSDFRFYWDLIMLIMMVGNLVIIPVGITFFTEQTTTPWIIFNVASDTVFLLDLIMNFRTGTVNEDSSEIILDPKVIKMNYLKSWFVVDFISSIPVDYIFLIVEKGMDSEVYKTARALRIVRFTKILSLLRLLRLSRLIRYIHQWEEIFHMTYDLASAVVRIFNLIGMLLLLCHWDGCLQFLVPLLQDFPPDCWVSLNEMVNDSWGKQYSYALFKAMSHMLCIGYGAQAPVSMSDLWITMLSMIVGATCYAMFVGHATALIQSLDSSRRQYQEKYKQVEQYMSFHKLPADMRQKIHDYYEHRYQGKIFDEENILNELNDPLREEIVNFNCRKLVATMPLFANADPNFVTAMLSKLRFEVFQPGDYIIREGAVGKKMYFIQHGVAGVITKSSKEMKLTDGSYFGEICLLTKGRRTASVRADTYCRLYSLSVDNFNEVLEEYPMMRRAFETVAIDRLDRIGKKNSILLQKFQKDLNTGVFNNQENEILKQIVKHDREMVQAALPRESSSVLNTDPDAEKPRFASNL
With B1, the binding result in the data set “cryo-EM structure” is given as “binds”.
